Activity calls are given as the source filed them. The calls are words filed in the database; no cut-off is given here.
Assays:
[1] = target: Acetylcholinesterase (Electrophorus electricus) (UniProt O42275); assay: Inhibition of electric eel AChE at 10 uM by Ellman's method
[2] = target: Cholinesterase (Equus caballus) (UniProt P81908); assay: Binding affinity to equine serum BChE assessed as compound-enzyme complex stability
In short: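 Kinetic study on equine serum BChE with time-dependent inhibition followed to steady state (60 min); equilibrium constant of inhibitor–BChE complex (K_C) and carbamoylation rate constant (k3) determined.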

Acetylcholinesterase = Acetylcholinesterase (Electrophorus electricus, UniProt O42275); assay: Inhibition of electric eel AChE by Ellman's method
Chain of Acetylcholinesterase (O42275 whole entry): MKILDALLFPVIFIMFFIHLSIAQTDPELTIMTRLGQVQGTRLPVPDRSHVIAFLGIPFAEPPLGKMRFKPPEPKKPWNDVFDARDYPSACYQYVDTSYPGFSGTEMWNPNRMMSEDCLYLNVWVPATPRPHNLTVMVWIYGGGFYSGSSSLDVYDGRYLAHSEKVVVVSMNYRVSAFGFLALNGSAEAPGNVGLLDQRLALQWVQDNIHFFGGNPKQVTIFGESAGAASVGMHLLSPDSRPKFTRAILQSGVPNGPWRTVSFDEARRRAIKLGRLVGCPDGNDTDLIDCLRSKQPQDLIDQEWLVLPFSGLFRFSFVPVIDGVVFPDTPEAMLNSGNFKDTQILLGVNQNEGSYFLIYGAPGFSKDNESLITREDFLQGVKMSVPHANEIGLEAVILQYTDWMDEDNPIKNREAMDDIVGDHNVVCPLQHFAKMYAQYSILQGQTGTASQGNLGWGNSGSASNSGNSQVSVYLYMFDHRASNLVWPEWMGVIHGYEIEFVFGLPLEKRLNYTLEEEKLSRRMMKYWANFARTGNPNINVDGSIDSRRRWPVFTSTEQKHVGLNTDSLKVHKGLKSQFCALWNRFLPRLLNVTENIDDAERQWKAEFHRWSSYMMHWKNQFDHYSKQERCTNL
In short: (§1)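 Ethanol stocks diluted into assay, highest final concentration 10^-4 M. For curves, at least five concentrations (normally 10^-4 to 10^-9 M), each in triplicate; at least 3 independent determinations.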

[3] = Selectivity ratio of IC50 for Electrophorus electricus acetylcholinesterase to IC50 for equine serum butyrylcholinesterase
In short: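 Ratio IC50(AChE)/IC50(BChE), with both IC50s from Ellman assays (electric eel AChE, equine serum BChE, 25 °C, 412 nm, at least five concentrations in triplicate, at least 3 independent determinations).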

[4] = Antioxidant activity in phosphate buffer assessed as scavenging activity against peroxy radicals at pH 7.4 by ORAC-FL method relative to trolox; assay type: functional
In short: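 ORAC-FL in 75 mM phosphate buffer pH 7.4, 37 °C; sample with fluorescein (300 nM final) preincubated 15 min, then AAPH (12 mM final) added; fluorescence read every 60 s for 90 min (ex 485/em 535 nm). Blank and Trolox calibration in each assay; AUC from blank-normalised decay curves; expressed as Trolox equivalents.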

HT-22 [5] = assay: Neuroprotection against glutamate challenged mouse HT22 cells assessed as reduction in cell viability at 1 to 25 uM after 48 hrs by MTT assay; assay type: functional, cell-based
In short: (§2)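 Murine hippocampal HT-22 cells grown in high-glucose DMEM + 10% heat-inactivated FCS, 37 °C, 5% CO2. Seeded 5 × 10³/well, cultured 24 h, then 24 h with compound (DMSO stock, final DMSO ≤0.1%) plus 5 mM glutamate. MTT (4 mg/mL stock diluted 1:10) for 3 h, 10% SDS lysis, absorbance 560 nm next day. Viability as % of untreated control. Means ± SD, ≥3 independent experiments.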

Cholinesterase = Cholinesterase (Equus caballus, UniProt P81908); assay: (§3) Inhibition of equine serum BChE by Ellman's method; in short: as §1
Chain of Cholinesterase (P81908 whole entry): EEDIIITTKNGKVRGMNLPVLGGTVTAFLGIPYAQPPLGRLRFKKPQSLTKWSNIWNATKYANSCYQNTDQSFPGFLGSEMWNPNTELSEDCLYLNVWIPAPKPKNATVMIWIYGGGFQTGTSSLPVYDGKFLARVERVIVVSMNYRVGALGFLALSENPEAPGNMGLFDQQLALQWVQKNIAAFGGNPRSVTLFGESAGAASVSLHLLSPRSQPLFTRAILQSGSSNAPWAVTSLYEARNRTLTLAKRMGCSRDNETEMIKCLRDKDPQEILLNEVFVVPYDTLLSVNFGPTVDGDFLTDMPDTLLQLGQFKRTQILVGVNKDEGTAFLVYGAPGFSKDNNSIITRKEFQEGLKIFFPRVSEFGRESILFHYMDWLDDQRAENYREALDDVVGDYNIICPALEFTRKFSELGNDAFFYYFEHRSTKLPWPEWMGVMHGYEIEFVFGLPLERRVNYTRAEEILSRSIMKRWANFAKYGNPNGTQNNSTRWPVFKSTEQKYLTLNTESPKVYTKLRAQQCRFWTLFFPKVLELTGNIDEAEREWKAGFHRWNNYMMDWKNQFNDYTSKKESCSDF

[6] = target: Cholinesterase (Equus caballus) (UniProt P81908); assay: as §3; details: TDE = time-dependent effect; in short: as §1
[7] = target: Cholinesterase (Equus caballus) (UniProt P81908); assay: Inhibition of equine serum BChE at 10 uM by Ellman's method
HT-22 [8] = assay: Neurotoxicity against mouse HT22 cells assessed as reduction in cell viability at 25 uM […] by MTT assay; assay type: toxicity, cell-based; details: ht-22, 25 µM
HT-22 [9] = assay: Neurotoxicity against mouse HT22 cells assessed as reduction in cell viability at 1 to 10 uM […] by MTT assay; assay type: toxicity, cell-based; details: ht-22, 10 µM
HT-22 [10] = assay: Neuroprotection against glutamate challenged mouse HT22 cells assessed as reduction in cell viability at 5 uM after 48 hrs by MTT assay; assay type: functional, cell-based
[11] = target: Acetylcholinesterase (Electrophorus electricus) (UniProt O42275); assay: Inhibition of electric eel AChE at 100 uM by Ellman's method
[12] = target: Cholinesterase (Equus caballus) (UniProt P81908); assay: Inhibition of equine serum BChE at 100 uM by Ellman's method
HT-22 [13] = assay: Neurotoxicity against mouse HT22 cells assessed as reduction in cell viability at 1 to 25 uM […] by MTT assay; assay type: toxicity, cell-based; details: ht-22, 25 µM
HT-22 [14] = assay: Neuroprotection against glutamate challenged mouse HT22 cells assessed as reduction in cell viability at 5 to 10 uM after 48 hrs by MTT assay; assay type: functional, cell-based; in short: as §2

Chain of Acetylcholinesterase (Electrophorus electricus) (O42275 24-633 limits assumed): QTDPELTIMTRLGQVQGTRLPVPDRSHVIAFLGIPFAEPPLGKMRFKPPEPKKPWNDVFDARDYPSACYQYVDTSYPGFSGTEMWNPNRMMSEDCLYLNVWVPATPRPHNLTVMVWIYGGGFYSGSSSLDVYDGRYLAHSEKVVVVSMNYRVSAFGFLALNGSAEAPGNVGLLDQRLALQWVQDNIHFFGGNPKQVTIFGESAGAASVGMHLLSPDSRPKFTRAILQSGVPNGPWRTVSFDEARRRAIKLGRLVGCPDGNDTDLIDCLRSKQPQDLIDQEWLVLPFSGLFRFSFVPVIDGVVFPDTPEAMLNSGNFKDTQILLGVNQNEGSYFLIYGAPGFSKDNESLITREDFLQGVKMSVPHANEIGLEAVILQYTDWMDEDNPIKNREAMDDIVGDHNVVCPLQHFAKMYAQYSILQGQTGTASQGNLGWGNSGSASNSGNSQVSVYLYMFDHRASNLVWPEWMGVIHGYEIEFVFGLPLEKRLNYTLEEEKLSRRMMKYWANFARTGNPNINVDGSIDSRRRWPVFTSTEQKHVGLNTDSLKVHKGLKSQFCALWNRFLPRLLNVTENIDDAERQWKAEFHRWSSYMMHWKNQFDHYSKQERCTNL
Chain of Cholinesterase (Equus caballus) (P81908 whole entry): as the sequence (P81908 whole entry) above

| Structure (SMILES) | inhibition [1] [%] | IC50 (Acetylcholinesterase) [µM] | Ratio IC50 [3] | IC50 (Cholinesterase) [µM] | inhibition [7] [%] | other results |
| --- | --- | --- | --- | --- | --- | --- |
| CCCCCCCNC(=O)Oc1ccc2c(c1)CN1CCc3c([nH]c4ccccc34)C1N2C (stereo not given) | 17 | > 10 | > 130 | 0.077 | 7.11 | K [2]: 492 nM; ORAC value (Trolox equivalents) [4]: 1.75; Activity (HT-22 [5]): Active; inhibition [6]: tde; Activity (HT-22 [8]): Toxic; Activity (HT-22 [9]): Non-toxic |
| CN1c2ccc(OCc3ccccc3)cc2C(=O)N2CCc3c([nH]c4ccccc34)C21 (stereo not given) | 5.52 | 3.01 | 3.42 | 0.88 | 6.07 |  |
| COc1cccc(NC(=O)Oc2ccc3c(c2)CN2CCc4c([nH]c5ccccc45)C2N3C)c1 (stereo not given) | 19 | > 10 |  | > 10 | 30 |  |
| CN1c2ccc(O)cc2C(=O)N2CCc3c([nH]c4ccccc34)C21 (stereo not given) | 29 | > 100 |  | > 100 |  |  |
| CN1c2ccccc2C(=O)N2CCc3c([nH]c4ccccc34)C21 (stereo not given) | 37 | > 10 | > 2.16 | 4.62 | 5.34 |  |
| CN1c2ccc(OC(=O)NCc3ccccc3)cc2C(=O)N2CCc3c([nH]c4ccccc34)C21 (stereo not given) | 10 | > 10 |  | > 10 | 15 |  |
| CN1c2ccc(OC(=O)NCc3ccccc3)cc2CN2CCc3c([nH]c4ccccc34)C21 (stereo not given) | 34 | > 10 | > 4.65 | 2.15 | 5.67 |  |
| CC(C)c1ccc(NC(=O)Oc2ccc3c(c2)CN2CCc4c([nH]c5ccccc45)C2N3C)cc1 (stereo not given) | 13 | > 10 |  | > 10 | 41 |  |
| CCCCNC(=O)Oc1ccc2c(c1)CN1CCc3c([nH]c4ccccc34)C1N2C (stereo not given) | 47 | > 10 | > 2.52 | 3.97 | 5.4 |  |
| O=c1c(O)c(-c2ccc(O)c(O)c2)oc2cc(O)cc(O)c12 |  |  |  |  |  | Activity (HT-22 [10]): Active |
| COc1cccc(NC(=O)Oc2ccc3c(c2)C(=O)N2CCc4c([nH]c5ccccc45)C2N3C)c1 (stereo not given) | 15 | > 10 |  | > 10 | 3 |  |
| CCNC(=O)Oc1ccc2c(c1)C(=O)N1CCc3c([nH]c4ccccc34)C1N2C (stereo not given) | 15 | > 10 |  | > 10 | 21 |  |
| CNC(=O)Oc1ccc2c(c1)[C@]1(C)CCN(C)[C@@H]1N2C | 8.11 |  |  |  | 7.22 |  |
| CCNC(=O)Oc1ccc2c(c1)CN1CCc3c([nH]c4ccccc34)C1N2C (stereo not given) | 26 | > 10 | > 9.71 | 1.03 | 5.99 |  |
| CC(C)c1ccc(NC(=O)Oc2ccc3c(c2)C(=O)N2CCc4c([nH]c5ccccc45)C2N3C)cc1 (stereo not given) | 14 | > 10 |  | > 10 | 7 |  |
| CN1c2ccc(O)cc2CN2CCc3c([nH]c4ccccc34)C21 (stereo not given) |  | > 100 | > 5.17 | 19.3 | 4.71 | inhibition [11]: 43%; ORAC value (Trolox equivalents) [4]: 3.55; Activity (HT-22 [5]): Active; inhibition [12]: 47%; Activity (HT-22 [8]): Toxic; Activity (HT-22 [9]): Non-toxic |
| CCCCCCCNC(=O)Oc1ccc2c(c1)C(=O)N1CCc3c([nH]c4ccccc34)C1N2C (stereo not given) |  |  |  |  |  | Activity (HT-22 [13]): Toxic; ORAC value (Trolox equivalents) [4]: 0.32; Activity (HT-22 [5]): Active |
| CCCCNC(=O)Oc1ccc2c(c1)C(=O)N1CCc3c([nH]c4ccccc34)C1N2C (stereo not given) | 10 | > 10 |  | > 10 | 12 |  |
| CN1c2ccccc2CN2CCc3c([nH]c4ccccc34)C21 (stereo not given) | 24 | > 10 | > 3.73 | 2.68 | 5.57 | ORAC value (Trolox equivalents) [4]: 2.32; Activity (HT-22 [14]): Active |
